The values that follow come from ChEMBL document CHEMBL3351932, “Discovery of BI 207524, an indole diamide NS5B thumb pocket 1 inhibitor with improved potency for the potential treatment of chronic hepatitis C virus infection” (J Med Chem, 2014).

Structures are written as SMILES.

One data set in a line: Clearance in rat at 2 mg/kg, iv. On the set-up: dose 2 mg/kg, route intravenous. The conditions noted are these: in vivo. The format is ADME, organism-based. In short, it runs like this:
(§1)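 Fasted animals dosed IV by bolus at 2 mg/kg in 70% PEG-400:30% water; N=3 per dose and route. Plasma separated at 4°C, stored near -20°C, solid-phase extracted, assayed by HPLC-UV or LC/MS with blank-plasma calibration (r2 > 0.99, LOQ 7 ng/mL); parameters from non-compartmental analysis.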
For the compound `COCCOc1cc(NC(=O)C2(NC(=O)c3ccc4c(C5CCCC5)c(-c5ncc(Cl)cn5)n(C)c4c3)CCC2)ccc1/C=C/C(=O)O`, the clearance was determined as 3.7 mL/min/kg.

The next data set is described as follows: Inhibition of HCV full-length NS5B polymerase. Also noted: species or system Hepacivirus hominis.
Conditions: not given
Put shortly:
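Polymerase inhibition with full-length NS5B enzyme in a biochemical assay; IC50 averaged from duplicate measurements, at least two determinations.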
`Cc1cc(/C=C/C(=O)O)ccc1NC(=O)C1(NC(=O)c2ccc3c(C4CCCC4)c(-c4ccccn4)n(C)c3c2)CCC1` displayed an IC50 of 370 nM.
Still for that read-out and setting: the figure for `Cn1c(-c2ccccn2)c(C2CCCC2)c2ccc(C(=O)NC3(C(=O)Nc4ccc(/C=C/C(=O)O)cc4F)CCC3)cc21` is 230 nM; for `Cn1c(-c2ccccn2)c(C2CCCC2)c2ccc(C(=O)NC3(C(=O)Nc4ccc(/C=C/C(=O)O)cc4Cl)CCC3)cc21` it is 300 nM.
On the same count and under the same terms, for `Cn1c(-c2ccccn2)c(C2CCCC2)c2ccc(C(=O)NC3(C(=O)Nc4ccc(/C=C/C(=O)O)cc4C(F)(F)F)CCC3)cc21` the value was 2250 nM; for `Cn1c(-c2ccccn2)c(C2CCCC2)c2ccc(C(=O)NC3(C(=O)Nc4c(F)cc(/C=C/C(=O)O)cc4F)CCC3)cc21`, 1320 nM; for `Cn1c(-c2ccccn2)c(C2CCCC2)c2ccc(C(=O)NC3(C(=O)Nc4ccc(/C=C/C(=O)O)cc4O)CCC3)cc21`, 440 nM.
Compound `Cc1cc(NC(=O)C2(NC(=O)c3ccc4c(C5CCCC5)c(-c5ccccn5)n(C)c4c3)CCC2)ccc1/C=C/C(=O)O` registered an IC50 of 69 nM.
On the same count and under the same terms, for `Cn1c(-c2ccccn2)c(C2CCCC2)c2ccc(C(=O)NC3(C(=O)Nc4ccc(/C=C/C(=O)O)c(F)c4)CCC3)cc21` the value was 61 nM; for `Cn1c(-c2ccccn2)c(C2CCCC2)c2ccc(C(=O)NC3(C(=O)Nc4ccc(/C=C/C(=O)O)c(Cl)c4)CCC3)cc21`, 100 nM.
For `Cn1c(-c2ccccn2)c(C2CCCC2)c2ccc(C(=O)NC3(C(=O)Nc4ccc(/C=C/C(=O)O)c(C(F)(F)F)c4)CCC3)cc21`, the IC50 worked out at 180 nM.
Same read-out and setting: for `Cn1c(-c2ccccn2)c(C2CCCC2)c2ccc(C(=O)NC3(C(=O)Nc4ccc(/C=C/C(=O)O)c(O)c4)CCC3)cc21` the value was 44 nM.
On the same count and under the same terms, the figure for `COc1cc(NC(=O)C2(NC(=O)c3ccc4c(C5CCCC5)c(-c5ccccn5)n(C)c4c3)CCC2)ccc1/C=C/C(=O)O` is 47 nM.
`COc1cc(NC(=O)C2(NC(=O)c3ccc4c(C5CCCC5)c(-c5ccccn5)n(C)c4c3)CCC2)cc(OC)c1/C=C/C(=O)O` registered an IC50 of 340 nM.
As for `CCOc1cc(NC(=O)C2(NC(=O)c3ccc4c(C5CCCC5)c(-c5ccccn5)n(C)c4c3)CCC2)ccc1/C=C/C(=O)O`, half-maximal inhibition (IC50) required 48 nM.
Same read-out and setting: the figure for `COCCOc1cc(NC(=O)C2(NC(=O)c3ccc4c(C5CCCC5)c(-c5ncc(Cl)cn5)n(C)c4c3)CCC2)ccc1/C=C/C(=O)O` is 200 nM.

The nature of the next data set: Cmax in rat at 10 mg/kg, po. The format is ADME, organism-based. On the set-up: dose 10 mg/kg, route oral. The conditions noted are these: in vivo. In short, it runs like this: (§2)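 Single-compound oral PK after overnight fast; 10 mg/kg given as suspension in 0.5% methylcellulose and 0.3% Tween-80, with or without 1% NMP as added solubilizer; N=3 per dose and route. Plasma kept on ice, centrifuged at 4°C, stored near -20°C, extracted by solid phase, quantified by HPLC-UV or LC/MS against blank-plasma standards (LOQ 7 ng/mL); non-compartmental analysis.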
Compound `COCCOc1cc(NC(=O)C2(NC(=O)c3ccc4c(C5CCCC5)c(-c5ncc(Cl)cn5)n(C)c4c3)CCC2)ccc1/C=C/C(=O)O` showed a Cmax of 4100 nM.

The nature of a further data set: Oral bioavailability in rat at 10 mg/kg. The data set is classed as ADME, organism-based. The conditions noted are these: in vivo. Put shortly:
as §2
Regarding `COCCOc1cc(NC(=O)C2(NC(=O)c3ccc4c(C5CCCC5)c(-c5ncc(Cl)cn5)n(C)c4c3)CCC2)ccc1/C=C/C(=O)O`, the bioavailability was 16%.

Another data set can be described thus: Half life in rat at 2 mg/kg, iv. The format is ADME, organism-based. Also noted: dose 2 mg/kg, route intravenous. Particulars: in vivo. In short, it runs like this:
as §1
In the case of `COCCOc1cc(NC(=O)C2(NC(=O)c3ccc4c(C5CCCC5)c(-c5ncc(Cl)cn5)n(C)c4c3)CCC2)ccc1/C=C/C(=O)O`, the half-life was 2.1 h.

A short description of another data set: Mean residence time in rat at 10 mg/kg, po. The data set is classed as ADME, organism-based. On the set-up: dose 10 mg/kg, route oral. The conditions noted are these: in vivo. Put shortly: as §2
The compound `COCCOc1cc(NC(=O)C2(NC(=O)c3ccc4c(C5CCCC5)c(-c5ncc(Cl)cn5)n(C)c4c3)CCC2)ccc1/C=C/C(=O)O` registered an MRT of 4.1 h.

Another data set in a line: Permeability across apical to basolateral side in human Caco2 cells. The data set is classed as ADME, cell-based. The conditions noted are these: Caco-2, read-out: permeability.
As for `COc1cc(NC(=O)C2(NC(=O)c3ccc4c(C5CCCC5)c(-c5ccccn5)n(C)c4c3)CCC2)cc(OC)c1/C=C/C(=O)O`, the Papp A→B amounted to 17.6 ×10⁻⁶ cm/s.
Still for that read-out and setting: the figure for `CCOc1cc(NC(=O)C2(NC(=O)c3ccc4c(C5CCCC5)c(-c5ccccn5)n(C)c4c3)CCC2)ccc1/C=C/C(=O)O` is 19 ×10⁻⁶ cm/s; for `COCCOc1cc(NC(=O)C2(NC(=O)c3ccc4c(C5CCCC5)c(-c5ncc(Cl)cn5)n(C)c4c3)CCC2)ccc1/C=C/C(=O)O` it is 17 ×10⁻⁶ cm/s.

The nature of another data set: Plasma concentration in rat at 4 mg/kg, po cassette dosing after 1 hr. The data set is classed as ADME, organism-based. Also noted: dose 4 mg/kg, route oral.
Conditions: not given
In short, it runs like this:
(§3)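 Cassette screen: mixture of 4 compounds, each at 4 mg/kg, dosed orally to 2 rats; plasma sampled at 1 h and 2 h, solid-phase extracted and quantified by HPLC-UV or LC/MS against calibration standards in blank plasma (LOQ 7 ng/mL).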
The compound `COc1cc(NC(=O)C2(NC(=O)c3ccc4c(C5CCCC5)c(-c5ccccn5)n(C)c4c3)CCC2)ccc1/C=C/C(=O)O` yielded a concentration at 1 h of 1100 nM.
Same read-out and setting: for `COc1cc(NC(=O)C2(NC(=O)c3ccc4c(C5CCCC5)c(-c5ccccn5)n(C)c4c3)CCC2)cc(OC)c1/C=C/C(=O)O` the value was 400 nM; for `CCOc1cc(NC(=O)C2(NC(=O)c3ccc4c(C5CCCC5)c(-c5ccccn5)n(C)c4c3)CCC2)ccc1/C=C/C(=O)O`, 900 nM.
Same read-out and setting: the figure for `COCCOc1cc(NC(=O)C2(NC(=O)c3ccc4c(C5CCCC5)c(-c5ncc(Cl)cn5)n(C)c4c3)CCC2)ccc1/C=C/C(=O)O` is 1700 nM.

A further data set is described as follows: Volume of distribution at steady state in rat at 2 mg/kg, iv. On the set-up: dose 2 mg/kg, route intravenous. The data set is classed as ADME, organism-based. Particulars: in vivo, read-out: Vdss. Put shortly: as §1
Consider `COCCOc1cc(NC(=O)C2(NC(=O)c3ccc4c(C5CCCC5)c(-c5ncc(Cl)cn5)n(C)c4c3)CCC2)ccc1/C=C/C(=O)O`, for which the Vd turned out to be 0.29 L/kg.

The next data set is described as follows: Half life in rat liver microsomes. The data set is classed as ADME.
Conditions: not given
On to `COc1cc(NC(=O)C2(NC(=O)c3ccc4c(C5CCCC5)c(-c5ccccn5)n(C)c4c3)CCC2)cc(OC)c1/C=C/C(=O)O`, for which the half-life came out at 0.7 h.

The nature of another data set: AUC in rat at 10 mg/kg, po. The data set is classed as ADME, organism-based. On the set-up: dose 10 mg/kg, route oral. Particulars: plasma. Put shortly: as §2
With `COCCOc1cc(NC(=O)C2(NC(=O)c3ccc4c(C5CCCC5)c(-c5ncc(Cl)cn5)n(C)c4c3)CCC2)ccc1/C=C/C(=O)O`, the AUC amounted to 10.6 µM·h.

Another data set can be described thus: Inhibition of Hepatitis C virus genotype 1b Con1 NS5B RNA dependent RNA polymerase activity using Bright-Glo luciferase substrate by cell-based 1b luciferase reporter assay. On the set-up: species or system Hepatitis C virus (isolate Con1).
Conditions: not given
Put shortly:
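Cell-based genotype 1b luciferase reporter replicon assay; EC50 determined in duplicate, values averaged over at least two determinations.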
`Cc1cc(/C=C/C(=O)O)ccc1NC(=O)C1(NC(=O)c2ccc3c(C4CCCC4)c(-c4ccccn4)n(C)c3c2)CCC1`: it took 1030 nM to reach a half-maximal effect (EC50).
Same read-out and setting: the figure for `Cn1c(-c2ccccn2)c(C2CCCC2)c2ccc(C(=O)NC3(C(=O)Nc4ccc(/C=C/C(=O)O)cc4F)CCC3)cc21` is 560 nM; for `Cn1c(-c2ccccn2)c(C2CCCC2)c2ccc(C(=O)NC3(C(=O)Nc4ccc(/C=C/C(=O)O)cc4C(F)(F)F)CCC3)cc21` it is over 2500 nM; for `Cn1c(-c2ccccn2)c(C2CCCC2)c2ccc(C(=O)NC3(C(=O)Nc4c(F)cc(/C=C/C(=O)O)cc4F)CCC3)cc21` it is over 2800 nM.
Same read-out and setting: the figure for `Cn1c(-c2ccccn2)c(C2CCCC2)c2ccc(C(=O)NC3(C(=O)Nc4ccc(/C=C/C(=O)O)cc4O)CCC3)cc21` is 250 nM; for `Cc1cc(NC(=O)C2(NC(=O)c3ccc4c(C5CCCC5)c(-c5ccccn5)n(C)c4c3)CCC2)ccc1/C=C/C(=O)O` it is 79 nM; for `Cn1c(-c2ccccn2)c(C2CCCC2)c2ccc(C(=O)NC3(C(=O)Nc4ccc(/C=C/C(=O)O)c(F)c4)CCC3)cc21` it is 130 nM.
Still for that read-out and setting: the figure for `Cn1c(-c2ccccn2)c(C2CCCC2)c2ccc(C(=O)NC3(C(=O)Nc4ccc(/C=C/C(=O)O)c(Cl)c4)CCC3)cc21` is 110 nM.
In turn, `Cn1c(-c2ccccn2)c(C2CCCC2)c2ccc(C(=O)NC3(C(=O)Nc4ccc(/C=C/C(=O)O)c(C(F)(F)F)c4)CCC3)cc21` yielded an EC50 of 230 nM.
On the same count and under the same terms, for `Cn1c(-c2ccccn2)c(C2CCCC2)c2ccc(C(=O)NC3(C(=O)Nc4ccc(/C=C/C(=O)O)c(O)c4)CCC3)cc21` the value was 170 nM; for `COc1cc(NC(=O)C2(NC(=O)c3ccc4c(C5CCCC5)c(-c5ccccn5)n(C)c4c3)CCC2)ccc1/C=C/C(=O)O`, 32 nM.
Still for that read-out and setting: the figure for `COc1cc(NC(=O)C2(NC(=O)c3ccc4c(C5CCCC5)c(-c5ccccn5)n(C)c4c3)CCC2)cc(OC)c1/C=C/C(=O)O` is 8 nM; for `CCOc1cc(NC(=O)C2(NC(=O)c3ccc4c(C5CCCC5)c(-c5ccccn5)n(C)c4c3)CCC2)ccc1/C=C/C(=O)O` it is 24 nM.
Same read-out and setting: for `COCCOc1cc(NC(=O)C2(NC(=O)c3ccc4c(C5CCCC5)c(-c5ncc(Cl)cn5)n(C)c4c3)CCC2)ccc1/C=C/C(=O)O` the value was 13 nM.

A further data set is described as follows: Half life in human liver microsomes. The format is ADME.
Conditions: not given
Compound `COc1cc(NC(=O)C2(NC(=O)c3ccc4c(C5CCCC5)c(-c5ccccn5)n(C)c4c3)CCC2)ccc1/C=C/C(=O)O` yielded a half-life of 1.37 h.
Compound `CCOc1cc(NC(=O)C2(NC(=O)c3ccc4c(C5CCCC5)c(-c5ccccn5)n(C)c4c3)CCC2)ccc1/C=C/C(=O)O` had a half-life of 1.07 h.
On the same count and under the same terms, for `COCCOc1cc(NC(=O)C2(NC(=O)c3ccc4c(C5CCCC5)c(-c5ncc(Cl)cn5)n(C)c4c3)CCC2)ccc1/C=C/C(=O)O` the value was over 5 h.

A further data set can be described thus: Plasma concentration in rat at 4 mg/kg, po cassette dosing after 2 hrs.
Conditions: not given
On the set-up: dose 4 mg/kg, route oral. The format is ADME, organism-based. Put shortly: as §3
The compound `COc1cc(NC(=O)C2(NC(=O)c3ccc4c(C5CCCC5)c(-c5ccccn5)n(C)c4c3)CCC2)ccc1/C=C/C(=O)O` yielded a concentration at 2 h of 500 nM.
In the case of `CCOc1cc(NC(=O)C2(NC(=O)c3ccc4c(C5CCCC5)c(-c5ccccn5)n(C)c4c3)CCC2)ccc1/C=C/C(=O)O`, the concentration at 2 h was 400 nM.
Same read-out and setting: for `COCCOc1cc(NC(=O)C2(NC(=O)c3ccc4c(C5CCCC5)c(-c5ncc(Cl)cn5)n(C)c4c3)CCC2)ccc1/C=C/C(=O)O` the value was 1100 nM.
